Bridge positions count the residues as written; N and C are the ends. Square brackets hold non-standard residues; d marks the D form. Peptide text beside a SMILES is read from it. * marks the point of attachment. NH(β-GlcNAc) = CC(=O)N[C@@H]1[C@@H](O)[C@H](O)[C@@H](CO)O[C@H]1N*; Dap = NC[C@H](N)C(=O)O
Columns and labels:
Substance-K receptor [1] = molecular target: T1, Substance-K receptor (Homo sapiens, UniProt P21452, Y206F); test: Compound was evaluated for Kd value against [125I]NKA on the Tyr206Phe mutated human NK-2 receptor
T1 sequence (P21452 whole entry): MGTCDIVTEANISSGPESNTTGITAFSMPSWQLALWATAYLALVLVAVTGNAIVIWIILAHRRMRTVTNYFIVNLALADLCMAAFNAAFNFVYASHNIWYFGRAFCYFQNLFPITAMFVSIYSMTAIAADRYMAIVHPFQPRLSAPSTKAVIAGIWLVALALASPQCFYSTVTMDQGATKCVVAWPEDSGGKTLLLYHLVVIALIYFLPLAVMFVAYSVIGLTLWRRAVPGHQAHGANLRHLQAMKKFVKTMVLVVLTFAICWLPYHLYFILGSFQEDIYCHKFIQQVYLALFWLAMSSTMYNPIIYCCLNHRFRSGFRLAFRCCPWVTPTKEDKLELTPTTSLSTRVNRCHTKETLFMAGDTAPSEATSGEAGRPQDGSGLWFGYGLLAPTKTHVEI
Procedure, shortened: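 Human NK-2 receptor carrying the point mutation, transfected into CHO cells. Radioligand binding with [125I]NKA.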

Substance-K receptor [2] = molecular target: T2, Substance-K receptor (Homo sapiens, UniProt P21452, Y266F); test: Compound was evaluated for Kd value against [3H]-SR- 48968 on the Tyr266Phe mutated human NK-2 receptor
T2 sequence (P21452 whole entry): T1 sequence (P21452 whole entry)

Substance-K receptor [3] = molecular target: T3, Substance-K receptor (Homo sapiens, UniProt P21452, Y206A); test: (§1) Compound was evaluated for Kd value against [3H]-SR- 48968 on the Tyr206Ala mutated human NK-2 receptor
T3 sequence (P21452 whole entry): T1 sequence (P21452 whole entry)

Substance-K receptor [4] = molecular target: T4, Substance-K receptor (Homo sapiens, UniProt P21452, F270A); test: Compound was evaluated for Kd value against [3H]-SR- 48968 on the Phe270Ala mutated human NK-2 receptor
T4 sequence (P21452 whole entry): T1 sequence (P21452 whole entry)

Substance-K receptor [5] = molecular target: T1, Substance-K receptor; test: Compound was evaluated for Kd value against [3H]-SR- 48968 on the Tyr206Phe mutated human NK-2 receptor
Substance-K receptor [6] = molecular target: T2, Substance-K receptor; test: Compound was evaluated for Kd value against [125I]NKA on the Tyr266Phe mutated human NK-2 receptor
Substance-K receptor [7] = molecular target: T5, Substance-K receptor (Homo sapiens, UniProt P21452); test: Compound was evaluated for Kd value against [3H]-SR- 48968 on the Wild-type tachykinin receptor 2
T5 sequence (P21452 whole entry): T1 sequence (P21452 whole entry)

Substance-K receptor [8] = molecular target: T5, Substance-K receptor; test: Compound was evaluated for Kd value against [125I]NKA on the Wild-type tachykinin receptor 2
Substance-K receptor [9] = molecular target: T1, Substance-K receptor; test: Compound was evaluated for Kd value against [125I]-NKA on the Tyr206Phe mutated human NK-2 receptor
Substance-K receptor [10] = molecular target: T5, Substance-K receptor; test: as §1

SMILES | Kd (Substance-K receptor [1]) [nM] | Kd (Substance-K receptor [2]) [nM] | Kd (Substance-K receptor [3]) [nM] | Kd (Substance-K receptor [4]) [nM] | Kd (Substance-K receptor [5]) [nM] | Kd (Substance-K receptor [6]) [nM] | Kd (Substance-K receptor [7]) [nM] | Kd (Substance-K receptor [8]) [nM] | Kd (Substance-K receptor [9]) [nM] | Kd (Substance-K receptor [10]) [nM]
O=C1CCC(=O)N[C@@H](Cc2c[nH]c3ccccc23)C(=O)N[C@@H](Cc2ccccc2)C(=O)N[C@H](Cc2ccccc2)CN1 [MEN-11558] | 3.6 | 48 | 1960 | 208 | 1.3 | 34 | 10 | 2.7 |  | 
CC(=O)N[C@@H]1[C@@H](O)[C@H](O)[C@@H](CO)O[C@H]1NC(=O)C[C@@H]1NC(=O)[C@H](CC(C)C)NC(=O)[C@@H]2CNC(=O)C[C@H](NC1=O)C(=O)N[C@@H](Cc1c[nH]c3ccccc13)C(=O)N[C@@H](Cc1ccccc1)C(=O)N2 (cyclo(D(NH(β-GlcNAc))DWF[Dap]L); lactam 2-5) |  | 48 |  | 291 | 1.9 | 26 | 4.4 | 2.1 | 3.1 | > 1000

Reference: BindingDB's records for doi:10.1021/jm0010217 (Menarini Ricerche, 2000)
